Laboratory results: ChEMBL document CHEMBL1133746 (J Med Chem, 2000)
*1 amine or outer side, *2 acyl side, *3 side chain or, on linkers, in order; H or OH if unused. Where a SMILES comes first, the peptide text is derived from it. [ ]: non-standard residue; d: D form. The star is where a group is joined. X2 = O=C(O)CN1C(=O)[C@H](N*)CSc2ccccc21; X1 = O=C([C@@H]1CC(O)CN1[*:1])[*:2]; Igl = N[C@H](C(=O)O)C1Cc2ccccc2C1; Hyp = O=C(O)[C@@H]1C[C@@H](O)CN1; 2Thi = N[C@@H](Cc1cccs1)C(=O)O

Columns and labels:
B1 bradykinin receptor = molecular target: T1, B1 bradykinin receptor (Homo sapiens, UniProt P46663); test: Ability to bind to human cloned B1 receptor in competition binding experiments with [3H][des-Arg10,Leu9]-Kallidin.
T1 sequence (P46663 whole entry): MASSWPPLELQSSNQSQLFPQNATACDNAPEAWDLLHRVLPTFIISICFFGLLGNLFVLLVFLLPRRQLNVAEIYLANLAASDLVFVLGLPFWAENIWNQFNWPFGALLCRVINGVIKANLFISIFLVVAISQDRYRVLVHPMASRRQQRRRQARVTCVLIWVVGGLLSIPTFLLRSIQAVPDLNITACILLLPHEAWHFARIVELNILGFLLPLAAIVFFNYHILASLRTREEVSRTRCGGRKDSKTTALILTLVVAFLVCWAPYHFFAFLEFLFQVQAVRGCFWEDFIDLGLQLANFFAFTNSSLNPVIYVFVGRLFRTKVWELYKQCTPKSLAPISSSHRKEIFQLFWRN
How it was run: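 Membranes from stably transfected human embryonic kidney 293 cells expressing the human B1 receptor were used. Cells were scraped into 25 mM TES pH 7.4 with 1 mM 1,10-phenanthroline, 140 µg/mL bacitracin and 0.1% BSA, and membranes were spun at 40000g for 15 min. Incubation was with 1 nM [3H][des-Arg10,Leu9]-kallidin for 60 min. Nonspecific binding was taken with 10 µM [des-Arg10,Leu9]-kallidin. Bound label was collected by filtration on PEI-soaked GF/B filters and counted by scintillation.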

Homo sapiens [1] = organism: Homo sapiens; test: Ability to inhibit contraction of human umbilical vein (HUV) induced by [des-Arg10]-Kallidin was determined.; type: functional; details: read-out: pA2 (converted)
How it was run: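 Human umbilical vein rings (3–4 mm) were kept overnight at 37 °C in Krebs with penicillin/streptomycin under 95% O2/5% CO2 to induce B1. They were then set in organ baths at 37 °C with captopril, thiorphan, mepyramine, atropine, indomethacin, NG-nitro-L-arginine and nifedipine added. [des-Arg10]-kallidin concentration-response curves were run 30 min later, with antagonist or vehicle added 15 min before. Means are of at least 3 experiments.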

B2 bradykinin receptor = molecular target: T2, B2 bradykinin receptor (Homo sapiens, UniProt P30411); test: Ability to bind to human cloned B2 receptor in competition binding experiments with [3H]- bradykinin
T2 sequence (P30411 whole entry): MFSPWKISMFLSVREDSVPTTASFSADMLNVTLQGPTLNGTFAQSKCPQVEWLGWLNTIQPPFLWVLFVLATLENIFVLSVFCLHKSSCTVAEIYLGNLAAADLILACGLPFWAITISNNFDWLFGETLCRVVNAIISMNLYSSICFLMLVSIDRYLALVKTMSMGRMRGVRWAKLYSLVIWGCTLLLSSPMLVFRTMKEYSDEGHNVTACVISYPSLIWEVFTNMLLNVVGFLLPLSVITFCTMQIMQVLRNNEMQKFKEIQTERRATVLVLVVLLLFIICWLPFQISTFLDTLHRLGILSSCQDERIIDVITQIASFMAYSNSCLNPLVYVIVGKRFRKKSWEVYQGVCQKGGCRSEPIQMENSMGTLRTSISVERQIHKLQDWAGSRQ
How it was run: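 Membranes were prepared from stably transfected CHO cells expressing the human B2 receptor. Cells were scraped into 20 mM TES pH 6.8 with 1 mM 1,10-phenanthroline, 140 µg/mL bacitracin and 0.1% BSA, and membranes were spun at 40000g for 15 min. Bound label was filtered on PEI-soaked GF/B filters, washed with ice-cold buffer and counted.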

Homo sapiens [2] = organism: Homo sapiens; test: Inhibition of contraction of human umbilical vein (HUV) induced by different concentrations of bradykinin was determined; type: functional; details: for Kb: read-out: pA2 (converted)
How it was run: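 Human umbilical vein rings (3–4 mm) were mounted in Krebs organ baths at 37 °C with 95% O2/5% CO2. Captopril (10 µM), DL-thiorphan (1 µM), mepyramine (1 µM), atropine (1 µM), indomethacin (3 µM), NG-nitro-L-arginine (30 µM) and nifedipine (0.1 µM) were added. […] Means are of at least 3 experiments.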

Molecule | Ki (B1 bradykinin receptor) [nM] | Kb (Homo sapiens [1]) [nM] | Ki (B2 bradykinin receptor) [nM] | Kb (Homo sapiens [2]) [nM] | pKp (Homo sapiens [2]) | pD2 (Homo sapiens [2])
NCCCC[C@H](N)C(=O)N[C@@H](CCCN=C(N)N)C(=O)N1CCC[C@H]1C(=O)N1CC(O)C[C@H]1C(=O)NCC(=O)N[C@@H](Cc1cccs1)C(=O)N[C@@H](CO)C(=O)N[C@@H]1CSc2ccccc2N(CC(=O)O)C1=O (some centres undefined) (H-KRP[X1]G[2Thi]S-X2) [listing 1 of 2 here] | 0.22 | 39.8 | 0.4 | – | – | –
N=C(N)NCCC[C@@H](N)C(=O)N[C@@H](CCCNC(=N)N)C(=O)N1CCC[C@H]1C(=O)N1CC(O)C[C@H]1C(=O)NCC(=O)N[C@@H](Cc1cccs1)C(=O)N[C@@H](CO)C(=O)N[C@@H]1CSc2ccccc2N(CC(=O)O)C1=O (some centres undefined) | 83 | – | 4.4 | – | – | –
NC(N)=NCCC[C@@H](N)C(=O)N[C@@H](CCCN=C(N)N)C(=O)N1CCC[C@H]1C(=O)N1C[C@H](O)C[C@H]1C(=O)NCC(=O)N[C@@H](Cc1cccs1)C(=O)N[C@@H](CO)C(=O)N1Cc2ccccc2C[C@@H]1C(=O)N1[C@H](C(=O)N[C@@H](CCCN=C(N)N)C(=O)O)C[C@@H]2CCCC[C@@H]21 | > 1000 | > 10000 | – | – | – | –
NCCCC[C@H](NC(=O)[C@@H](N)CCCCN)C(=O)N[C@@H](CCCN=C(N)N)C(=O)N1CCC[C@H]1C(=O)N1CC(O)C[C@H]1C(=O)NCC(=O)N[C@H](C(=O)N[C@@H](CO)C(=O)N[C@@H]1CSc2ccccc2N(CC(=O)O)C1=O)C1Cc2ccccc2C1 (some centres undefined) (H-KKRP[X1]G[Igl]S-X2) | 0.035 | 3.16 | 62 | 3160 | – | –
CC(C)C[C@H](NC(=O)[C@@H]1CCCN1C(=O)[C@H](CO)NC(=O)[C@H](Cc1ccccc1)NC(=O)CNC(=O)[C@@H]1CCCN1C(=O)[C@@H]1CCCN1C(=O)[C@@H](N)CCCN=C(N)N)C(=O)O | – | 398 | > 1000 | > 10000 | – | –
NC(N)=NCCC[C@@H](N)C(=O)N[C@@H](CCCN=C(N)N)C(=O)N1CCC[C@H]1C(=O)N1C[C@H](O)C[C@H]1C(=O)NCC(=O)N[C@@H](Cc1cccs1)C(=O)N[C@@H](CO)C(=O)N1Cc2ccccc2C[C@@H]1C(=O)N1[C@H](C(=O)O)C[C@@H]2CCCC[C@@H]21 | 24 | 31.6 | – | > 10000 | – | –
NCCCC[C@H](N)C(=O)N[C@@H](CCCN=C(N)N)C(=O)N1CCC[C@H]1C(=O)N1CC(O)C[C@H]1C(=O)NCC(=O)N[C@@H](Cc1cccs1)C(=O)N[C@@H](CO)C(=O)N[C@@H]1CSc2ccccc2N(CC(=O)O)C1=O (some centres undefined) (H-KRP[X1]G[2Thi]S-X2) [listing 2 of 2 here] | – | – | – | – | 4.8 | –
H-RPPGFSPFR-OH [BRADYKININ] | – | – | – | – | – | 7.9
CC(C)C[C@H](NC(=O)[C@@H]1CCCN1C(=O)[C@H](CO)NC(=O)[C@H](Cc1ccccc1)NC(=O)CNC(=O)[C@@H]1CCCN1C(=O)[C@@H]1CCCN1C(=O)[C@H](CCCN=C(N)N)NC(=O)[C@@H](N)CCCCN)C(=O)O | – | 12.6 | > 1000 | > 10000 | – | –
NC(N)=NCCC[C@@H](N)C(=O)N[C@@H](CCCN=C(N)N)C(=O)N1CCC[C@H]1C(=O)N1CC(O)C[C@H]1C(=O)NCC(=O)N[C@H](C(=O)N[C@@H](CO)C(=O)N[C@@H]1CSc2ccccc2N(CC(=O)O)C1=O)C1Cc2ccccc2C1 (some centres undefined) | 5.6 | – | 325 | > 10000 | – | –
NCCCC[C@H](N)C(=O)N[C@@H](CCCN=C(N)N)C(=O)N1CCC[C@H]1C(=O)N1C[C@H](O)C[C@H]1C(=O)NCC(=O)N[C@H](C(=O)N[C@@H](CO)C(=O)N[C@@H]1CSc2ccccc2N(CC(=O)O)C1=O)C1Cc2ccccc2C1 (H-KRP[Hyp]G[Igl]S-X2) | 0.023 | 10 | 9.2 | > 10000 | – | –
